Legend:
[1] = Drug level in Sprague-Dawley rat liver at 4 mg/kg, po after 4 hrs; format: ADME, organism-based; parameters: dose 4 mg/kg, route oral; details: read-out: Drug uptake
Outline: (§1)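 Oral dosing in male Sprague-Dawley rats, PEG400 vehicle; plasma exposure as AUC 0–4 h; liver tissue concentration taken at the 4 h time point. Doses of 3–4 mg/kg were normalized to 5 mg/kg by linear adjustment.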

Hepatitis C virus [2] = assay: Inhibition of HCV 1b NS3 protease by time-resolved fluorescence assay; parameters: species or system Hepatitis C virus subtype 1b
Outline: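 Recombinant genotype 1b NS3 protease measured by time-resolved fluorescence assay; Ki determined.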

[3] = AUC (0 to 4 hrs) in Sprague-Dawley rat at 5 mg/kg, po; format: ADME, organism-based; parameters: time < 4 hr, dose 5 mg/kg, route oral; details: plasma; outline: as §1
[4] = Drug level in Sprague-Dawley rat liver at 5 mg/kg, po after 4 hrs; format: ADME, organism-based; parameters: dose 5 mg/kg, route oral; details: read-out: Drug uptake; outline: as §1
[5] = AUC (0 to 4 hrs) in Sprague-Dawley rat at 4 mg/kg, po; format: ADME, organism-based; parameters: time < 4 hr, dose 4 mg/kg, route oral; details: plasma; outline: as §1
Hepatitis C virus [6] = assay: Antiviral activity against HCV 1b infected in human HuH7 cells by replicon assay in presence of 10% fetal bovine serum; format: functional, organism-based, Hepacivirus hominis; details: genotype 1b, Huh-7
Outline: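 Subgenomic genotype 1b HCV RNA replicon in HUH-7 cells, modified Bartenschlager procedure, run with 10% fetal bovine serum. Read-out is cellular HCV RNA, confirmed in a separate assay using an anti-NS3 monoclonal antibody; EC50 derived.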

Hepatitis C virus [7] = assay: Antiviral activity against HCV 1b infected in human HuH7 cells by replicon assay in presence of 50% normal human plasma; format: functional, organism-based, Hepacivirus hominis; details: genotype 1b, Huh-7, Plasma
Outline: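 Genotype 1b subgenomic replicon in HUH-7 cells run under high-serum conditions (50% normal human serum). Read-out is cellular HCV RNA; EC50 reported.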

Homo sapiens = species on record: Homo sapiens; assay: Fraction unbound in human plasma

Row | SMILES | concentration at 4 h [1] | AUC(0-t) at 4 h [3] | concentration at 4 h [4] | AUC(0-t) at 4 h [5] | EC50 (Hepatitis C virus [6]) | fraction unbound (Homo sapiens) | Ki (Hepatitis C virus [2]) | EC50 (Hepatitis C virus [7])
1 | C=C[C@@H]1C[C@]1(NC(=O)[C@@H]1C[C@@H]2CN1C(=O)[C@H](C1CCCC1)N[C@H](C)CCCC/C=C/c1cccc3c1CN(C3)C(=O)O2)C(=O)NS(=O)(=O)C1CC1 |  | < 0.1 µM·h | 260 nM |  | 0.5 nM |  | 0.29 nM | 
2 | C=C[C@@H]1C[C@]1(NC(=O)[C@@H]1C[C@@H]2CN1C(=O)[C@H](C(C)C)N[C@@H](C(F)(F)F)CCCCCCc1cccc3c1CN(C3)C(=O)O2)C(=O)NS(=O)(=O)C1CC1 |  |  |  |  | 470 nM |  | 5.7 nM | 
3 | C=C[C@@H]1C[C@]1(NC(=O)[C@@H]1C[C@@H]2CN1C(=O)[C@H](C(C)C)NC(=O)OCCC/C=C/c1cccc3c1CN(C3)C(=O)O2)C(=O)NS(=O)(=O)C1CC1 |  |  |  |  | 12 nM |  | 0.04 nM | 

Further compounds by falling EC50 (Hepatitis C virus [6]), results first:

Row | concentration at 4 h [1] | AUC(0-t) at 4 h [3] | concentration at 4 h [4] | AUC(0-t) at 4 h [5] | EC50 (Hepatitis C virus [6]) | fraction unbound (Homo sapiens) | SMILES | Ki (Hepatitis C virus [2]) | EC50 (Hepatitis C virus [7])
4 |  |  |  |  | 18 nM | 0.019 | C=C[C@@H]1C[C@]1(NC(=O)[C@@H]1C[C@@H]2CN1C(=O)C(C(C)C)NC(C(F)(F)F)CCCCCCc1cccc3c1CN(C3)C(=O)O2)C(=O)NS(=O)(=O)C1CC1 (single isomer, unassigned) | 1.1 nM | 320 nM
5 |  |  |  |  | 14 nM |  | C=C[C@@H]1C[C@]1(NC(=O)[C@@H]1C[C@@H]2CN1C(=O)C(C(C)C)NCC(F)(F)CCCCCc1cccc3c1CN(C3)C(=O)O2)C(=O)NS(=O)(=O)C1CC1 (single isomer, unassigned) | 0.35 nM | 100 nM
6 | 560 nM | < 0.1 µM·h | 560 nM | < 0.1 µM·h | 3 nM |  | C=C[C@@H]1C[C@]1(NC(=O)[C@@H]1C[C@@H]2CN1C(=O)[C@H](C1CCCCC1)N(C)[C@H](C)CCCCCCc1cccc3c1CN(C3)C(=O)O2)C(=O)NS(=O)(=O)C1CC1 | 0.35 nM | 
7 |  | < 0.1 µM·h |  |  | 2 nM |  | C=C[C@@H]1C[C@]1(NC(=O)[C@@H]1C[C@@H]2CN1C(=O)[C@H](C1CCCCC1)N[C@H](C)CCCCCCc1cccc3c1CN(C3)C(=O)O2)C(=O)NS(=O)(=O)C1CC1 | 0.06 nM | 
8 | < 100 nM |  |  | < 0.1 µM·h | 0.7 nM |  | C=C[C@@H]1C[C@]1(NC(=O)[C@@H]1C[C@@H]2CN1C(=O)[C@H](C1CCCC1)N[C@H](C)CCCCCCc1cccc3c1CN(C3)C(=O)O2)C(=O)NS(=O)(=O)C1CC1 | 0.1 nM | 

Reference: ChEMBL document CHEMBL1158491, “Inhibitors of the hepatitis C virus NS3 protease with basic amine functionality at the P3-amino acid N-terminus: discovery and optimization of a new series of P2-P4 macrocycles” (J Med Chem, 2009)
